Data as given in ChEMBL document CHEMBL4368914, “Tricyclic Indazoles-A Novel Class of Selective Estrogen Receptor Degrader Antagonists” (J Med Chem, 2019).
pIC50: −log10 of the molar value. ≈ marks a conversion by molar mass, not a printed value.

Key:
Estrogen receptor [1] = target: T1, Estrogen receptor (Homo sapiens, UniProt P03372); test: Binding affinity to recombinant human GST-tagged ERalpha LBD expressed in baculovirus-infected insect cells by lantha screen assay
T1 sequence (P03372 whole entry): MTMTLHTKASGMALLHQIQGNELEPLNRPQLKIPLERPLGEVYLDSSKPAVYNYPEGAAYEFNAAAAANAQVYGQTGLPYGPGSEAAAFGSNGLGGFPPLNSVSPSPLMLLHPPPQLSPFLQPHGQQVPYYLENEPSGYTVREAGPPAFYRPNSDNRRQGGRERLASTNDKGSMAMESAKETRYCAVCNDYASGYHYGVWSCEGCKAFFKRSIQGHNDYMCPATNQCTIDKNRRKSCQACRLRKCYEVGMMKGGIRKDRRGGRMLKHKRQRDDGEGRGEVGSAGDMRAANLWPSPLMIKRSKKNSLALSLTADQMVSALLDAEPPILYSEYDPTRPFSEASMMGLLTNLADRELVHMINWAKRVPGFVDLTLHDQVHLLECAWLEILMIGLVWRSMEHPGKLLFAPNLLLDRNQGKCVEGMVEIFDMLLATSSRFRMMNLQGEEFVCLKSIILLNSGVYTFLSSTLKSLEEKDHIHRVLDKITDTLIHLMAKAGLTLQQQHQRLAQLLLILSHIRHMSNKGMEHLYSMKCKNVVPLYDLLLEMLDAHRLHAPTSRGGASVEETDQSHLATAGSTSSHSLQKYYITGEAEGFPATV

Estrogen receptor [2] = target: T1, Estrogen receptor; test: Induction of ERalpha degradation in human MCF7 cells after 18 to 24 hrs by in multiplexed cell assay; format: cell-based
Summary of the method: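 MCF-7 cells were kept at 37 °C, 5% CO₂ in phenol red-free RPMI1640 with 5% charcoal-stripped FCS and 2 mmol/L glutamine. Compounds came from 10 mmol/L DMSO stocks.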

[3] = Lipophilicity, log D of the compound at pH 7.4 by shake flask method; format: physicochemical; conditions: buffer
Summary of the method: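 Shake-flask measurement of logD at pH 7.4.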

[4] = Fraction unbound in Alderley Park Han Wistar rat plasma by equilibrium dialysis; format: ADME, cell-free
Summary of the method: (§1)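 Equilibrium dialysis from DMSO stock in 10% plasma, either Alderley Park Han Wistar rat plasma or human plasma.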

[5] = Fraction unbound in 10% human plasma by equilibrium dialysis; format: ADME, cell-free; conditions: 10% plasma; summary of the method: as §1
[6] = Intrinsic clearance in rat hepatocytes assessed per million cells; format: ADME, cell-based, Hepatocyte; conditions: read-out: CLH
Summary of the method: (§2)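 Rate of metabolism (µl/min/10⁶ cells) measured from DMSO stock in isolated hepatocytes diluted to 1x10⁶ cells/mL.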

[7] = Intrinsic clearance in human hepatocytes assessed per million cells; format: ADME, cell-based, Hepatocyte; conditions: read-out: CLH; summary of the method: as §2
[8] = Apparent permeability in human Caco2 cells at 10 uM; format: ADME, cell-based; conditions: Caco-2
Summary of the method: (§3)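 Compound at 10 μM incubated on cultured Caco-2 or MDCK cells. Permeability was measured apical-to-basolateral and basolateral-to-apical, and efflux ratio was taken as (B to A)/(A to B).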

[9] = Efflux ratio of apparent permeability in human Caco2 cells at 10 uM; format: ADME, cell-based; conditions: Caco-2; summary of the method: as §3
[10] = Apparent permeability in MDCK cells at 10 uM; format: ADME, cell-based, Canis lupus familiaris; conditions: dog; summary of the method: as §3
[11] = Efflux ratio of apparent permeability in MDCK cells at 10 uM; format: ADME, cell-based, Canis lupus familiaris; conditions: dog; summary of the method: as §3
[12] = Solubility of the compound in phosphate buffer at pH 7.4 after 24 hrs; format: physicochemical
Summary of the method: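 Solubility in aqueous phosphate buffer at pH 7.4 after 24 h at 25 °C.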

[13] = Fraction unbound in mouse plasma by equilibrium dialysis; format: ADME, cell-free
[14] = Fraction unbound in dog plasma by equilibrium dialysis; format: ADME, cell-free, Canis lupus familiaris
[15] = Clearance in rat at 0.5 mg/kg, iv or 1 mg/kg, po; format: ADME, organism-based; conditions: in vivo
Summary of the method: (§4)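 Single IV dose of 0.5 mg/kg and oral dose of 1 mg/kg in rat and dog. Both routes were formulated in 5% DMSO:95% hydroxypropyl β-cyclodextrin (30% w/v), at 1 mL/kg IV and 4 mL/kg PO.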

[16] = Clearance in dog at 0.5 mg/kg, iv or 1 mg/kg, po; format: ADME, organism-based, Canis lupus familiaris; conditions: in vivo; summary of the method: as §4
[17] = Volume of distribution at steady state in rat at 0.5 mg/kg, iv or 1 mg/kg, po; format: ADME, organism-based; conditions: in vivo, read-out: Vdss; summary of the method: as §4
[18] = Volume of distribution at steady state in dog at 0.5 mg/kg, iv or 1 mg/kg, po; format: ADME, organism-based, Canis lupus familiaris; conditions: in vivo, read-out: Vdss; summary of the method: as §4
[19] = Half life in rat at 0.5 mg/kg, iv or 1 mg/kg, po; format: ADME, organism-based; conditions: in vivo; summary of the method: as §4
[20] = Half life in dog at 0.5 mg/kg, iv or 1 mg/kg, po; format: ADME, organism-based, Canis lupus familiaris; conditions: in vivo; summary of the method: as §4
[21] = Oral bioavailability in rat at 1 mg/kg; format: ADME, organism-based; conditions: in vivo; summary of the method: as §4
[22] = Oral bioavailability in dog at 1 mg/kg; format: ADME, organism-based, Canis lupus familiaris; conditions: in vivo; summary of the method: as §4
[23] = AUC in rat at 1 mg/kg, po; format: ADME, organism-based; conditions: in vivo; summary of the method: as §4
[24] = AUC in dog at 1 mg/kg, po; format: ADME, organism-based, Canis lupus familiaris; conditions: in vivo; summary of the method: as §4
[25] = Glutathione reactivity in human liver microsomes assessed as GSH trapping ratio of compound to clozapine; format: ADME, Microsome
Summary of the method: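 Glutathione trapping in human liver microsomes, expressed as a ratio to clozapine.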

Cytochrome P450 1A2 = target: T2, Cytochrome P450 1A2 (Homo sapiens, UniProt P05177); test: Inhibition of CYP1A2 in human liver microsomes; format: ADME
T2 sequence (P05177 whole entry): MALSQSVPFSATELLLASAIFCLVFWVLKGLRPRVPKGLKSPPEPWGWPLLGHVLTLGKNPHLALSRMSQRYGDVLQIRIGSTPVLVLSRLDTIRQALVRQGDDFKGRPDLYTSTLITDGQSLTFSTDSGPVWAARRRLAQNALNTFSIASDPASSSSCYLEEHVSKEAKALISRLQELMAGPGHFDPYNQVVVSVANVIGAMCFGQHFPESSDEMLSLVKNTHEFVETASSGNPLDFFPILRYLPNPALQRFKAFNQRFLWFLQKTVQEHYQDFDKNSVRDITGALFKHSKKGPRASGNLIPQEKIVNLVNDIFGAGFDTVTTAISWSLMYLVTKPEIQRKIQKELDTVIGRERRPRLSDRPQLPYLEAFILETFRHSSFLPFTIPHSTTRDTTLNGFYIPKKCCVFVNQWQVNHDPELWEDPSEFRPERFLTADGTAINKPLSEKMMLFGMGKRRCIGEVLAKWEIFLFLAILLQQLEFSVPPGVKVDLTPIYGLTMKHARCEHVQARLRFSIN
Summary of the method: (§5)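 High-throughput human liver microsome assay across a panel of five CYP isoforms, giving IC50.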

Cytochrome P450 2C19 = Cytochrome P450 2C19 (Homo sapiens, UniProt P33261); test: Inhibition of CYP2C19 in human liver microsomes; format: ADME; summary of the method: as §5
Sequence of Cytochrome P450 2C19 (P33261 whole entry): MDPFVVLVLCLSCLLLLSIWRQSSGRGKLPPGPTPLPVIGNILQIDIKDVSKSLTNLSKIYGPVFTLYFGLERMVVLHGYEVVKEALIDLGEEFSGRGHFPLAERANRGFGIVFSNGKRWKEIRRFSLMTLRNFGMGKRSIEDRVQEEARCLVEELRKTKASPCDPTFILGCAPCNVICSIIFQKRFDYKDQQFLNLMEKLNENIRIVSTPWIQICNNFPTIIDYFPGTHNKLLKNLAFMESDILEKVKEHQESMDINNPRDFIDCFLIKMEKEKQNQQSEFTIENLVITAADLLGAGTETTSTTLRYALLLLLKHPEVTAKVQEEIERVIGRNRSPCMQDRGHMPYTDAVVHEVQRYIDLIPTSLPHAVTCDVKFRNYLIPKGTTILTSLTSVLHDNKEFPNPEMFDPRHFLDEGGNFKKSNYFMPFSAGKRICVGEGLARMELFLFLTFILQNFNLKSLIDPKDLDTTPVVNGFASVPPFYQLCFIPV

Cytochrome P450 2D6 = Cytochrome P450 2D6 (Homo sapiens, UniProt P10635); test: Inhibition of CYP2D6 in human liver microsomes; format: ADME; summary of the method: as §5
Sequence of Cytochrome P450 2D6 (P10635 whole entry): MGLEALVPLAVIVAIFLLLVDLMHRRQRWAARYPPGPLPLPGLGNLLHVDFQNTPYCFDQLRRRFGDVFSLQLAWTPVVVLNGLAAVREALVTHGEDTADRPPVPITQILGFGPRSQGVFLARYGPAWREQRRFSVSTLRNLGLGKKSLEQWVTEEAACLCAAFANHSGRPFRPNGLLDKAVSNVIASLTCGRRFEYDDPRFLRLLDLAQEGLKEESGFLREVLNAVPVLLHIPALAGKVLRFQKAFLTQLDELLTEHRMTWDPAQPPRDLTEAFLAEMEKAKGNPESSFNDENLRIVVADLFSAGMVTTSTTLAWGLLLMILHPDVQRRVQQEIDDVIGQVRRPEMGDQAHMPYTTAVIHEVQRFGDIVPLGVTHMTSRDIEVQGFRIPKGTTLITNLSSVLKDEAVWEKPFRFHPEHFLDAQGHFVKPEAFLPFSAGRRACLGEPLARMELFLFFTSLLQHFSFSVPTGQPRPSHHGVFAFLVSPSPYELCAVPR

[26] = Stability in pH 4 deuterated buffer assessed as compound remaining after 8 days by 1H NMR spectroscopy; format: physicochemical; conditions: pH 4, 192 h
Summary of the method: (§6)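 Compound diluted from a 25 mM DMSO-d6 stock to a final 1 mM in each deuterated buffer. Followed by ¹H NMR (500 MHz, water suppression, 64 scans) and LC-MS at 0, 24, 72 and 192 h (8 days).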

[27] = Stability in pH 7.4 deuterated buffer assessed as compound remaining after 8 days by 1H NMR spectroscopy; format: physicochemical; conditions: pH 7.4, 192 h; summary of the method: as §6
[28] = Stability in pH 10 deuterated buffer assessed as compound remaining after 8 days by 1H NMR spectroscopy; format: physicochemical; conditions: pH 10, 192 h; summary of the method: as §6
[29] = Intrinsic clearance in dog hepatocytes assessed per million cells; format: ADME, cell-based, Canis lupus familiaris, Hepatocyte; conditions: read-out: CLH; summary of the method: as §2
Cytochrome P450 2C9 = Cytochrome P450 2C9 (Homo sapiens, UniProt P11712); test: Inhibition of CYP2C9 in human liver microsomes; format: ADME; summary of the method: as §5
Sequence of Cytochrome P450 2C9 (P11712 whole entry): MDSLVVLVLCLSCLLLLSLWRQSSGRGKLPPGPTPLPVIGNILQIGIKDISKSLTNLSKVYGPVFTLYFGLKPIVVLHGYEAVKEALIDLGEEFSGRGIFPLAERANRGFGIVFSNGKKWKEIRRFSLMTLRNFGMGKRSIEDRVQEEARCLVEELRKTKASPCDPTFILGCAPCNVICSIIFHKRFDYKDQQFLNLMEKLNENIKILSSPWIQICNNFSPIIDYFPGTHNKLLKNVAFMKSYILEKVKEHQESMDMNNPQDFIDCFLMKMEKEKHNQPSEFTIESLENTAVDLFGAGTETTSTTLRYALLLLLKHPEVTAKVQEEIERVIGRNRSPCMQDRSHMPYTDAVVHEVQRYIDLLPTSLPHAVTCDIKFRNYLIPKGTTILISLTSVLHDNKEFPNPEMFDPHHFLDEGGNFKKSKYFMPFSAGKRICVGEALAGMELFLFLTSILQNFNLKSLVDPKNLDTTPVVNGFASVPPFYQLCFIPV

Cytochrome P450 3A4 = Cytochrome P450 3A4 (Homo sapiens, UniProt P08684); test: Inhibition of CYP3A4 in human liver microsomes; format: ADME; summary of the method: as §5
Sequence of Cytochrome P450 3A4 (P08684 whole entry): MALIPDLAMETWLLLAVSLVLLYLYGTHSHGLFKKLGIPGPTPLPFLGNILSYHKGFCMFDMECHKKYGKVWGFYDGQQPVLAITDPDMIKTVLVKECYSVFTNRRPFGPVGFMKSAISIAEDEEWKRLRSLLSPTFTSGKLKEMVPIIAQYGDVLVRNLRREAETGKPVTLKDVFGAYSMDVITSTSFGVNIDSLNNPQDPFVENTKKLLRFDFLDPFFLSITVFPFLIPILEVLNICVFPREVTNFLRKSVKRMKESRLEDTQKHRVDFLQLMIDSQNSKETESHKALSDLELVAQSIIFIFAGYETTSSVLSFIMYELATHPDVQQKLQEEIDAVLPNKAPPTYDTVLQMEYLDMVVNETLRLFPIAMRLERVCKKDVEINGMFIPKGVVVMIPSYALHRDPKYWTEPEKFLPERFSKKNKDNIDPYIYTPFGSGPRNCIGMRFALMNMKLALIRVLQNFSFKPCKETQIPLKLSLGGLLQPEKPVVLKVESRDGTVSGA

[30] = target: Voltage-gated inwardly rectifying potassium channel KCNH2 (Homo sapiens, UniProt Q12809); test: Inhibition of human ERG by plate based planar patch clamp assay
Sequence of Voltage-gated inwardly rectifying potassium channel KCNH2 (Q12809 whole entry): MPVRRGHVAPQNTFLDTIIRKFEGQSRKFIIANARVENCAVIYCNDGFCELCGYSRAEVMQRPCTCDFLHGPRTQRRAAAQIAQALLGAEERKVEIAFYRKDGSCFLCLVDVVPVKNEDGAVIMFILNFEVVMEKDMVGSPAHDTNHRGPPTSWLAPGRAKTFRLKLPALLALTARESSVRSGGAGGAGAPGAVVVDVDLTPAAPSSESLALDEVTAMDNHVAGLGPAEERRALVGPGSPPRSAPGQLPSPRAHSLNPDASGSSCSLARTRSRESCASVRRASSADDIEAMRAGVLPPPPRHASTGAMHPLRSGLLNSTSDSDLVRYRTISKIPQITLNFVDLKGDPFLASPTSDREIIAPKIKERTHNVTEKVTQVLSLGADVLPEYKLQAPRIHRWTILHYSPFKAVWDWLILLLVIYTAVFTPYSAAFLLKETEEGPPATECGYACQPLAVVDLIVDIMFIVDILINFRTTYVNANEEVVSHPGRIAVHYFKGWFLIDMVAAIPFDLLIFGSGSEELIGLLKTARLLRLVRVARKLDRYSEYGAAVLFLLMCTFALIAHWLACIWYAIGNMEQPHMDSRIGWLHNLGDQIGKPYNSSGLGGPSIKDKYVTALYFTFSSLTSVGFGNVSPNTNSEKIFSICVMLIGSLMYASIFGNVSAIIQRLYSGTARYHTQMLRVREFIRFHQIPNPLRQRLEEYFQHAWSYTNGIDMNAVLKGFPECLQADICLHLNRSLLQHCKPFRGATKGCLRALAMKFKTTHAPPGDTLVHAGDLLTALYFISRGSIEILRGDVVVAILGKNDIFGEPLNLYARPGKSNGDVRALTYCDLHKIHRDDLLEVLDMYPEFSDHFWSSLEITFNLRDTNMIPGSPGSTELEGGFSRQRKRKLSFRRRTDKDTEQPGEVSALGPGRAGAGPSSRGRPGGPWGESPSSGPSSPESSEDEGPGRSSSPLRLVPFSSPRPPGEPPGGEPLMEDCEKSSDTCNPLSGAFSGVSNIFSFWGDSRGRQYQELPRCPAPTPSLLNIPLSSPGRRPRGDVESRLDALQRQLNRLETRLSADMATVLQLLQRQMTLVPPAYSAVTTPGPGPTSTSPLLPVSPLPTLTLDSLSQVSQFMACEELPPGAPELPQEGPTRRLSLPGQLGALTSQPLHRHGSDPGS

Structure (SMILES) | pIC50 (Estrogen receptor [1]) | pIC50 (Estrogen receptor [2]) | logD [3] | fraction unbound [4] | fraction unbound [5] | hepatocyte CLint [6] [µL/min/1e6 cells] | hepatocyte CLint [7] [µL/min/1e6 cells] | Papp at 10 µM [8] [nm/s] | efflux ratio at 10 µM [9] | Papp at 10 µM [10] [nm/s] | efflux ratio at 10 µM [11] | solubility at 24 h [12] [µM] | fraction unbound [13] | fraction unbound [14] | clearance [15] [L/h/kg] | clearance [16] [L/h/kg] | Vd [17] [L/kg] | Vd [18] [L/kg] | half-life [19] [h] | half-life [20] [h] | also measured
COc1cc(/C=C/C(=O)O)ccc1[C@@H]1c2ccc3[nH]ncc3c2C[C@@H](C)N1CC(C)(F)F | 9.00 | 9.00 | 2.5 | 0.022 | 0.0092 | 18 | 5 | 62 | 2.2 | 84 | 1.7 | 810 (≈ 358 µg/mL) | 0.012 | 0.0087 | 1.92 | 0.168 | 1 | 0.36 | 1.3 | 6.8 | bioavailability [21]: 51%; bioavailability [22]: 45%; AUC [23]: 0.21 µM·h; AUC [24]: 6.6 µM·h; Ratio [25]: < 0.04; pIC50 (Cytochrome P450 1A2): < 4.52; pIC50 (Cytochrome P450 2C19): < 4.52; pIC50 (Cytochrome P450 2D6): < 4.52; Stability [26]: Stable; Stability [27]: Stable; Stability [28]: Stable; hepatocyte CLint [29]: 9.6 µL/min/1e6 cells
C[C@@H]1Cc2c(ccc3[nH]ncc23)[C@@H](c2c(F)cc(/C=C/C(=O)O)cc2F)N1CC(C)(F)F | 9.40 | 9.40 | 2.3 | 0.013 | 0.011 | 18 | 8 | 58 | 2.6 | 100 | 1.3 | 760 (≈ 340 µg/mL) | 0.021 | 0.0062 | 1.56 | 0.324 | 1.6 | 0.63 | 3.7 | 4.8 | bioavailability [21]: 16%; bioavailability [22]: 36%; AUC [23]: 0.57 µM·h; AUC [24]: 3 µM·h; Ratio [25]: < 0.04; pIC50 (Cytochrome P450 2C9): 5.18; pIC50 (Cytochrome P450 3A4): < 4.52; pIC50 [30]: < 4.00; pIC50 (Cytochrome P450 1A2): < 4.52; pIC50 (Cytochrome P450 2C19): < 4.52; pIC50 (Cytochrome P450 2D6): < 4.52; hepatocyte CLint [29]: 7.1 µL/min/1e6 cells
